In ChEMBL document CHEMBL1142962, “Antiproliferative prenylated stilbenes and flavonoids from Macaranga alnifolia from the Madagascar rainforest” (J Nat Prod, 2007):
pIC50: −log10 of the molar value.

Columns and labels:
BT-549 = assay: Growth inhibition of BT549 cells; format: functional; details: Homo sapiens
T47D = assay: Growth inhibition of T47D cells; format: functional; details: Homo sapiens
Method in brief: (§1)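 Tested in the NCI 60 human tumour cell line screen, which was run by NCI. The value for each line is the GI50, the concentration giving 50% growth inhibition. Results are also shown as a mean graph across the full panel.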

OVCAR-3 = assay: Growth inhibition of OVCAR-3 cells; format: functional; details: Homo sapiens
OVCAR-4 = assay: Growth inhibition of OVCAR4 cells; format: functional; details: Homo sapiens
OVCAR-8 = assay: Growth inhibition of OVCAR8 cells; format: functional; details: Homo sapiens; method in brief: as §1
SK-OV-3 = assay: Growth inhibition of SKOV3 cells; format: functional; details: Homo sapiens
MOLT-4 = assay: Growth inhibition of MOLT4 cells; format: functional; details: Homo sapiens; method in brief: as §1
SF-295 = assay: Growth inhibition of SF295 cells; format: functional; details: Homo sapiens; method in brief: as §1
A498 = assay: Growth inhibition of A498 cells; format: functional; details: Homo sapiens; method in brief: as §1
CAKI-1 = assay: Growth inhibition of CAKI1 cells; format: functional; details: Homo sapiens; method in brief: as §1
CCRF-CEM = assay: Growth inhibition of CCRF-CEM cells; format: functional; details: Homo sapiens; method in brief: as §1
K562 = assay: Growth inhibition of K562 cells; format: functional; details: Homo sapiens; method in brief: as §1
RPMI-8226 = assay: Growth inhibition of RPMI8226 cells; format: functional; details: Homo sapiens
A549 = assay: Growth inhibition of A549/ATCC cells; format: functional; details: Homo sapiens
EKVX = assay: Growth inhibition of EKVX cells; format: functional; details: Homo sapiens; method in brief: as §1
HOP-62 = assay: Growth inhibition of HOP62 cells; format: functional; details: Homo sapiens
HOP-92 = assay: Growth inhibition of HOP92 cells; format: functional; details: Homo sapiens
NCI-H23 = assay: Growth inhibition of NCI-H23 cells; format: functional; details: Homo sapiens
NCI-H322M = assay: Growth inhibition of NCI-H322M cells; format: functional; details: Homo sapiens
NCI-H460 = assay: Growth inhibition of NCI-H460 cells; format: functional; details: Homo sapiens
NCI-H522 = assay: Growth inhibition of NCI-H522 cells; format: functional; details: Homo sapiens; method in brief: as §1
HCC 2998 = assay: Growth inhibition of HCC2998 cells; format: functional; details: Homo sapiens
HCT-116 = assay: Growth inhibition of HCT116 cells; format: functional; details: Homo sapiens
HCT-15 = assay: Growth inhibition of HCT15 cells; format: functional; details: Homo sapiens
[1] = system: A2780 (human ovarian cancer); assay: Antiproliferative activity against drug-sensitive human A2780 cells
[2] = read-out: Log LC50 (the source's name) (converted)

## COc1cc(/C=C/c2cc(O)c(CC=C(C)C)c(O)c2)cc2c1O[C@]1(C)C[C@@H](O)[C@@H](O)C(C)(C)[C@H]1C2 [SCHWEINFURTHIN E]
BT-549
  GI50: 1510 nM
BT-549; [2]
  CC50: > 100 µM
BT-549; read-out: Log TGI (converted)
  TGI: 13.2 µM
T47D
  GI50: 3.24 µM
T47D; [2]
  CC50: > 100 µM
T47D; read-out: Log TGI (converted)
  TGI: > 100 µM
OVCAR-3; read-out: GI50
  GI50: 2.2 µM
OVCAR-3; [2]
  CC50: 24 µM
OVCAR-3; read-out: Log TGI (converted)
  TGI: 8.32 µM
OVCAR-3; read-out: pGI50 (converted)
  GI50: 6.17 µM
OVCAR-4
  LC50: > 100 µM
OVCAR-4; read-out: GI50
  GI50: 2200 nM
OVCAR-4; read-out: Log TGI (converted)
  TGI: 9.33 µM
OVCAR-4; read-out: pGI50 (converted)
  GI50: 575 nM
OVCAR-8; read-out: GI50
  GI50: 2200 nM
OVCAR-8; [2]
  CC50: > 100 µM
OVCAR-8; read-out: Log TGI (converted)
  TGI: 6.76 µM
OVCAR-8; read-out: pGI50 (converted)
  GI50: 2510 nM
SK-OV-3
  LC50: 93.3 µM
SK-OV-3; read-out: GI50
  GI50: 2200 nM
SK-OV-3; read-out: Log TGI (converted)
  TGI: 11 µM
SK-OV-3; read-out: pGI50 (converted)
  GI50: 2750 nM
MOLT-4; read-out: GI50
  GI50: < 10 nM
MOLT-4; [2]
  CC50: > 100 µM
MOLT-4; read-out: Log TGI (converted)
  TGI: < 10 nM
MOLT-4; read-out: TGI
  TGI: < 10 nM
MOLT-4; read-out: pGI50 (converted)
  GI50: < 10 nM
SF-295
  GI50: < 10 nM
  TGI: < 10 nM
A498
  LC50: > 100 µM
A498; read-out: GI50
  GI50: < 10 nM
A498; read-out: Log TGI (converted)
  TGI: < 10 nM
A498; read-out: TGI
  TGI: < 10 nM
A498; read-out: pGI50 (converted)
  GI50: < 10 nM
CAKI-1; read-out: GI50
  GI50: < 10 nM
CAKI-1; [2]
  CC50: 550 nM
CAKI-1; read-out: Log TGI (converted)
  TGI: < 10 nM
CAKI-1; read-out: TGI
  TGI: < 10 nM
CAKI-1; read-out: pGI50 (converted)
  GI50: < 10 nM
CCRF-CEM
  GI50: < 10 nM
CCRF-CEM; [2]
  CC50: > 100 µM
CCRF-CEM; read-out: Log TGI (converted)
  TGI: 10 µM
K562
  GI50: < 10 nM
K562; read-out: Log TGI (converted)
  TGI: 692 nM
RPMI-8226
  GI50: < 10 nM
RPMI-8226; [2]
  CC50: > 100 µM
RPMI-8226; read-out: Log TGI (converted)
  TGI: 52.5 nM
A549
  GI50: < 10 nM
A549; [2]
  CC50: > 100 µM
A549; read-out: Log TGI (converted)
  TGI: 12.6 µM
EKVX
  GI50: 2140 nM
EKVX; [2]
  CC50: > 100 µM
EKVX; read-out: Log TGI (converted)
  TGI: 28.2 µM
HOP-62
  GI50: < 10 nM
HOP-62; [2]
  CC50: 7.76 µM
HOP-62; read-out: Log TGI (converted)
  TGI: 75.9 nM
HOP-92
  GI50: 794 nM
HOP-92; [2]
  CC50: > 100 µM
HOP-92; read-out: Log TGI (converted)
  TGI: 5.13 µM
NCI-H23
  GI50: 240 nM
NCI-H23; [2]
  CC50: 13.8 µM
NCI-H23; read-out: Log TGI (converted)
  TGI: 2340 nM
NCI-H322M
  GI50: 288 nM
NCI-H322M; [2]
  CC50: 13.8 µM
NCI-H322M; read-out: Log TGI (converted)
  TGI: 2240 nM
NCI-H460
  GI50: 151 nM
NCI-H460; [2]
  CC50: > 100 µM
NCI-H460; read-out: Log TGI (converted)
  TGI: > 100 µM
NCI-H522
  GI50: 2000 nM
NCI-H522; [2]
  CC50: > 100 µM
NCI-H522; read-out: Log TGI (converted)
  TGI: > 100 µM
HCC 2998
  GI50: 1020 nM
HCC 2998; [2]
  CC50: 6.46 µM
HCC 2998; read-out: Log TGI (converted)
  TGI: 2570 nM
HCT-116
  GI50: 20.9 nM
HCT-116; [2]
  CC50: 6.92 µM
HCT-116; read-out: Log TGI (converted)
  TGI: 871 nM
HCT-15
  GI50: 603 nM
HCT-15; [2]
  CC50: 26.9 µM
HCT-15; read-out: Log TGI (converted)
  TGI: 3.63 µM
[1]
  pIC50: 6.59
